What is called IC50 is the midpoint of a concentration-inhibition curve. Read a low IC50 as greater potency in that assay.

The target of assay [1] is Epidermal growth factor receptor (Homo sapiens, UniProt P00533). Kind of assay: Concentration required to inhibit phosphorylation of isolated human epidermal growth factor tyrosine kinase receptor by 50%.
In assay [2] the target is T1, Platelet-derived growth factor receptor (Homo sapiens, UniProt P09619+P16234). Kind of assay: Inhibition of isolated human PDGF receptor phosphorylation. It counts as protein-complex assay.
Assay [3] deals with T1, Platelet-derived growth factor receptor. Kind of assay: Inhibition of human PDGF receptor phosphorylation; 0.008-0.07. It counts as protein-complex assay.
Assay [4] has the same target. Kind of assay: Inhibition of human PDGF receptor phosphorylation; 0.02-0.04. It counts as protein-complex assay. Put shortly: (§1)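 PDGF receptor from NIH 3T3 cell lysates (cells made quiescent 24 h in 0.5% calf serum), stimulated with 10 ng/mL PDGF for 30 min at 4 °C and immunoprecipitated on Protein A beads. Each compound ran in at least two dose-response assays.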

Assay [5] has the same target. Kind of assay: Inhibition of human PDGF receptor phosphorylation; 0.01-0.02. In kind it is protein-complex assay.
For assay [6], the target named is cAMP-dependent protein kinase (PKA) (Homo sapiens, UniProt P22694+P17612+P22612). The assay can be described thus: Test for the inhibition of protein kinase A. In kind it is protein assay.
The target of assay [7] is T1, Platelet-derived growth factor receptor. The assay can be described thus: Inhibition of human PDGF receptor phosphorylation; 20-30. In kind it is protein-complex assay.
For assay [8] the target is unchanged. Kind of assay: Inhibition of human PDGF receptor phosphorylation; 1-2. It counts as protein-complex assay. Put shortly: as §1
The target is the same in assay [9]. Kind of assay: Inhibition of human PDGF receptor phosphorylation; 0.1-0.5. In kind it is protein-complex assay. A digest of the protocol: as §1
For assay [10] the target is unchanged. Kind of assay: Inhibition of human PDGF receptor phosphorylation; 0.3-0.5. In kind it is protein-complex assay. A digest of the protocol: as §1
Assay [11] has the same target. The assay can be described thus: Inhibition of human PDGF receptor phosphorylation; 0.2-0.8. In kind it is protein-complex assay. Put shortly: (§2)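 Receptor from quiescent NIH 3T3 cell lysates (24 h in 0.5% calf serum before lysis), stimulated with 10 ng/mL PDGF for 30 min at 4 °C, then immunoprecipitated with anti-PDGF receptor antibody on Protein A beads. Compound pre-incubated 10 min at 4 °C in 50 mM Tris, 10 mM MnCl2, pH 7.5. At least two dose-response assays per compound.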

The target is the same in assay [12]. Kind of assay: Inhibition of human PDGF receptor phosphorylation; 0.7-5. It counts as protein-complex assay. Put shortly:
as §1

Assay [13] shares this target. The assay can be described thus: Inhibition of human PDGF receptor phosphorylation; 0.2-0.4. It counts as protein-complex assay. Put shortly: as §1
The target is the same in assay [14]. The assay can be described thus: Inhibition of human PDGF receptor phosphorylation; 0.1-0.4. In kind it is protein-complex assay. A digest of the protocol:
as §1

For assay [15] the target is unchanged. Kind of assay: Inhibition of human PDGF receptor phosphorylation; 0.04-0.07. In kind it is protein-complex assay. Put shortly:
as §2

Assay [16] has the same target. The assay can be described thus: Inhibition of human PDGF receptor phosphorylation; 0.015-0.03. In kind it is protein-complex assay. Put shortly:
as §1

The target is the same in assay [17]. The assay can be described thus: Inhibition of human PDGF receptor phosphorylation; 0.5-3. In kind it is protein-complex assay.
For assay [18] the target is unchanged. The assay can be described thus: Inhibition of human PDGF receptor phosphorylation; 0.02-0.05. It counts as protein-complex assay. Put shortly: as §1
For assay [19] the target is unchanged. The assay can be described thus: Inhibition of human PDGF receptor phosphorylation; 0.1-0.2. It counts as protein-complex assay. Put shortly:
as §1

Assay [20] has the same target. The assay can be described thus: Inhibition of human PDGF receptor phosphorylation; 0.15-0.5. It counts as protein-complex assay. Put shortly: as §1
The target is the same in assay [21]. The assay can be described thus: Inhibition of human PDGF receptor phosphorylation; 0.5-2. It counts as protein-complex assay.
The target is the same in assay [22]. The assay can be described thus: Inhibition of human PDGF receptor phosphorylation; 0.09-0.2. In kind it is protein-complex assay. Put shortly: as §1
Assay [23] has the same target. Kind of assay: Inhibition of human PDGF receptor phosphorylation; 1-7. In kind it is protein-complex assay.
Assay [24] shares this target. Kind of assay: Inhibition of human PDGF receptor phosphorylation; 2-4. In kind it is protein-complex assay.
The target is the same in assay [25]. The assay can be described thus: Inhibition of human PDGF receptor phosphorylation; 0.002-0.06. In kind it is protein-complex assay. Put shortly:
as §1

Assay [26] shares this target. Kind of assay: Inhibition of human PDGF receptor phosphorylation; 0.035-0.06. In kind it is protein-complex assay. A digest of the protocol:
as §1

Assay [27] shares this target. Kind of assay: Inhibition of human PDGF receptor phosphorylation; 0.2-0.6. In kind it is protein-complex assay. A digest of the protocol: as §1
The target is the same in assay [28]. Kind of assay: Inhibition of human PDGF receptor phosphorylation; 0.07-0.15. It counts as protein-complex assay.
The target is the same in assay [29]. Kind of assay: Inhibition of human PDGF receptor phosphorylation; 0.007-0.03. In kind it is protein-complex assay.
For assay [30] the target is unchanged. Kind of assay: Inhibition of human PDGF receptor phosphorylation; 0.001-0.015. In kind it is protein-complex assay.
Assay [31] has the same target. The assay can be described thus: Inhibition of human PDGF receptor phosphorylation; 0.001-0.005. It counts as protein-complex assay. Put shortly: as §1

Chain of Epidermal growth factor receptor (P00533 whole entry): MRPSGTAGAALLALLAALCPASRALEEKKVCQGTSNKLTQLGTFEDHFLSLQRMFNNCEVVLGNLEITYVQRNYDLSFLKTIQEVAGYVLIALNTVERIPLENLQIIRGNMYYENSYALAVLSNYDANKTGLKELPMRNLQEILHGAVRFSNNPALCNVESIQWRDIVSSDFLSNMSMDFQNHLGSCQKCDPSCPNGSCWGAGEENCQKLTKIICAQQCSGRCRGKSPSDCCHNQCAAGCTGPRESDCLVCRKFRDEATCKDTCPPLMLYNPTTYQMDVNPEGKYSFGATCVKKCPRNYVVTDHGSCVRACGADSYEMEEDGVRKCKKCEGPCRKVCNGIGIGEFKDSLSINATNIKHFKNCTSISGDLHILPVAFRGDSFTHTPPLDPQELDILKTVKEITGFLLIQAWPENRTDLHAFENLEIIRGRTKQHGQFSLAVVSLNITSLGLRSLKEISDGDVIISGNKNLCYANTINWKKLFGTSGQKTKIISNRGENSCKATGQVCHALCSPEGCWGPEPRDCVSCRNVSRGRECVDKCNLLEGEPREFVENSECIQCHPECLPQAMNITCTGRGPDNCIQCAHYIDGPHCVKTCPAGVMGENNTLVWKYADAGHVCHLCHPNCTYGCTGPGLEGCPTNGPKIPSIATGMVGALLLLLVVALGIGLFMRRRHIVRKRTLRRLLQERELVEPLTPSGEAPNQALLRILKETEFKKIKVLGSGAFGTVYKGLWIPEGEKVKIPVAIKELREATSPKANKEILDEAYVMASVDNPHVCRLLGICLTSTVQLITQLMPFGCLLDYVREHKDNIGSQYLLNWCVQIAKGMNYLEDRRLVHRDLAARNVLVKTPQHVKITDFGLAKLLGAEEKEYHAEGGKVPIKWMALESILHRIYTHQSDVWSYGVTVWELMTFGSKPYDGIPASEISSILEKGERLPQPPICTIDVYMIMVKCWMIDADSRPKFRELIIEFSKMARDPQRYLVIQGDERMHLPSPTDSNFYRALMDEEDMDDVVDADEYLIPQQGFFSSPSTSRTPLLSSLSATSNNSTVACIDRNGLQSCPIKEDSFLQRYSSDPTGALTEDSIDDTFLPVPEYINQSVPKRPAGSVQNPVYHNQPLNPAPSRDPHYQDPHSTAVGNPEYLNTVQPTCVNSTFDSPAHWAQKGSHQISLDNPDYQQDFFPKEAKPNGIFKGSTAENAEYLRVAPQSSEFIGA

For `COc1cc2cc(-c3ccc(N(C)C)cc3)cnc2cc1OC`, the concentration for half-maximal inhibition (IC50) in assay [1] was > 20 µM; in assay [2], 10 µM.

Regarding `COc1ccc(-c2cnc3cc(OC)c(OC)cc3c2)cn1`, the IC50 in assay [3] was 0.07 µM; in [1], > 20 µM. For `COc1cc2cc(C3=CCCC3)cnc2cc1OC`, the IC50 was 0.04 µM in assay [4] and > 20 µM in [1]. As for `COc1cc2cc(-c3ccsc3)cnc2cc1OC`, the IC50 in assay [1] is > 20 µM; in [5] it was 0.02 µM; in assay [6], > 200 µM. Take `COc1cc2cccnc2cc1OC`: the IC50 was 30 µM in [7] and > 20 µM in [1].

Turning to `Clc1cc2cc(-c3ccsc3)cnc2cc1Cl`, the IC50 in assay [1] is > 20 µM; in assay [8] it was 2 µM.

For the compound `COc1cc2cc(C3CCCC3)cnc2cc1OC`, the IC50 is > 20 µM in [1] and 0.5 µM in assay [9]. On to `COc1cc2cc(CCC3CCCCC3)cnc2cc1OC`, for which the IC50 in [1] was > 20 µM; in assay [10], 0.5 µM. On to `COc1ccc(CCc2cnc3cc(OC)c(OC)cc3c2)cc1`, for which the IC50 in assay [1] is > 20 µM; in assay [11], 0.8 µM. In turn, `COc1cc2cc(-c3ccc(C(=O)O)cc3)cnc2cc1OC` yielded a concentration for half-maximal inhibition (IC50) in [12] of 5 µM.

For `COc1cc2cc(-c3cc(F)c(OC)c(F)c3)cnc2cc1OC`, the IC50 was > 20 µM in assay [1] and 0.4 µM in [13]. Turning to `COc1ccc(-c2cnc3cc(OC)c(OC)cc3c2)cc1C`, the IC50 in assay [1] was > 20 µM; in assay [14], 0.4 µM.

Take `COc1cc2cc(OCc3ccccc3)cnc2cc1OC`: the concentration for half-maximal inhibition (IC50) in [1] was > 20 µM; in assay [15] it was 0.07 µM.

With `COc1cc2cc(-c3ccc(=O)[nH]c3)cnc2cc1OC`, the IC50 in [1] was > 20 µM; in assay [16], 0.03 µM. On to `COc1ccc(/C=C(\C#N)c2cccnc2)cc1OC`, for which the values for the half-maximal inhibitory concentration (IC50) in [17] and in [1] were 3 µM and 0.7 µM, respectively. For the compound `COc1cc2cc(C#Cc3ccccc3)cnc2cc1OC`, the IC50 was 0.05 µM in [18] and > 20 µM in assay [1].

As to `CCOC(=O)c1ccc(-c2cnc3cc(OC)c(OC)cc3c2)cc1`, in assay [19], the IC50 amounted to 0.2 µM. With `COc1cc2cc(-c3ccc(OC)c([N+](=O)[O-])c3)cnc2cc1OC`, the concentration for half-maximal inhibition (IC50) in assay [1] is > 20 µM; in assay [20], 0.5 µM.

Regarding `COc1cc2cc(-c3ccc(C)cc3)cnc2cc1OC`, the results for the IC50 in assay [21] and in assay [1] were 2 µM and > 20 µM, respectively. For `COc1cc2cc(-c3ccc(F)c(F)c3)cnc2cc1OC`, the IC50 in assay [1] was > 20 µM; in assay [22], 0.2 µM.

Take `COc1cc2cc(-c3ccc(Cl)c(Cl)c3)cnc2cc1OC`: the figures for the IC50 in [1] and in [23] were > 20 µM and 7 µM, respectively. On to `COc1ccc(-c2cnc3cc(OC)c(OC)cc3c2)c(OC)c1`, for which the IC50 in assay [1] is > 20 µM; in assay [2] it was > 50 µM.

`Fc1cc2cc(-c3ccsc3)cnc2cc1F` came in with an IC50 in [24] of 4 µM. For the compound `COc1ccc2cc(-c3ccsc3)cnc2c1`, the IC50 in assay [1] was > 20 µM; in assay [25] it was 0.06 µM.

Regarding `COc1cc2cc(-c3ccc(F)cc3)cnc2cc1OC`, the 50% inhibitory concentration (IC50) in assay [26] was 0.06 µM; in [1], > 20 µM. Regarding `c1cc(-c2cnc3cc4c(cc3c2)OCO4)cs1`, the IC50 in [1] is > 20 µM; in assay [27] it was 0.6 µM.

On to `COc1cc2cc(-c3ccc([N+](=O)[O-])cc3)cnc2cc1OC`, for which the results for the IC50 in assay [28] and in assay [1] were 0.15 µM and > 20 µM, respectively. With `COc1cc2cc(-c3ccc(Cl)s3)cnc2cc1OC`, the 50% inhibitory concentration (IC50) in [29] was 0.03 µM; in [1] it was > 20 µM.

With `COc1ccc(-c2cnc3cc(OC)c(OC)cc3c2)cc1`, the IC50 in [30] is 0.015 µM; in [1] it was > 20 µM; in assay [6], > 200 µM. Regarding `COc1cc2cc(/C=C/c3ccccc3)cnc2cc1OC`, the IC50 is > 20 µM in assay [1] and 0.005 µM in assay [31].

Values taken from ChEMBL document CHEMBL1127568, “A new series of PDGF receptor tyrosine kinase inhibitors: 3-substituted quinoline derivatives” (J Med Chem, 1994).
